These results are taken from ChEMBL document CHEMBL4513216, “Probing the Open Global Health Chemical Diversity Library for Multistage-Active Starting Points for Next-Generation Antimalarials” (ACS Infect Dis, 2020).

This data set can be described thus: Toxicity liver stage against HepG2, at 10uM. The data set is classed as cell-based. Set-up: test concentration 10 uM, cell line HepG2-A16-CD81EGFP. The conditions noted are these: human, HepG2-A16-CD81EGFP cells; read-out: INHIBITION
Summed up:
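Uninfected HepG2-A16-CD81EGFP cells, 3 × 10^3 per well, 1536-well, plated on prespotted compound at 10 μM final, parasite-free screening media added to match infected plates; puromycin 10 μM positive, DMSO 0.5% negative; run in parallel with 48 h PbLuc assay at 37 °C, 5% CO2; viability by CellTiter-Glo luminescence, normalized to controls.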
As for `CC(O)CN1CCC(CN(C)Cc2ccc(C(N)=O)cc2)CC1` (stereo not given), the cytotoxicity at 10 µM was -1.66%. With `CC(C)c1nc2n(n1)CC(Nc1ncnc3c1CCC3)CC2` (stereo not given), the cytotoxicity at 10 µM was -49.1%.

Consider `CC(C)N(CC(=O)Nc1cccc(C#N)c1)C1CC1`, for which the cytotoxicity at 10 µM was -7.16%.

As to `Cc1cc(C)c2c(NCC3(O)CCCCC3)ncnc2n1`, the cytotoxicity at 10 µM was -7.13%. The same measure for `Cc1ncsc1C(=O)NCCNc1ncccc1C#N`: -21.5%. The same measure for `CC(=O)c1ccc(-c2cc(C(F)(F)F)cc(N(C)C)n2)cc1`: 4.02%.

As for `Cc1noc(C)c1CN(C)C(=O)NC1CCOCC1`, the cytotoxicity at 10 µM was -14.8%. The result for `O=C(N[C@]12CC1CN(C(=O)c1ccco1)C2)c1cccc(F)c1` (stereo not given in full) reads -15.3%.

Consider `CC(=O)N(Cc1ncc(C(C)C)o1)C1CCN(CCn2cncn2)C1` (stereo not given), for which the cytotoxicity at 10 µM is -11.3%. In the case of `CCOCC(=O)NCCc1ccc(I)s1`, the cytotoxicity at 10 µM is -4.76%.

On to `Cc1ccnc(NC(=O)c2ccc(Cl)o2)c1`, for which the cytotoxicity at 10 µM worked out at 4.14%.

As to `Cc1cc(C)c(C(=O)N2CCN(c3ncccc3C#N)CC2)c(=O)[nH]1`, the cytotoxicity at 10 µM was -3.28%. The same measure for `Cc1cc(C(=O)N2CCCC(n3cncn3)C2)on1` (stereo not given): -22.5%. The same measure for `O=C(c1ncccc1O)N1CCc2c(nc(-c3ccncc3)[nH]c2=O)C1`: -0.918%; for `COC(=O)CN(Cc1ccccc1C)C(=O)CCNC(=O)C(C)(C)C`: 12.9%; for `Cn1ccnc1CN1CCCC1CCc1ccccc1` (stereo not given): 13.8%. As for `CN(c1cccnn1)C1CCN(C(=O)c2ccc3c(c2)COC3)CC1`, the cytotoxicity at 10 µM is -12%. Consider `CC(C)N1CCC(CC(=O)NCc2cc(O)ncn2)CC1`, for which the cytotoxicity at 10 µM was found to be 7.81%.

For `COc1ccc(OCc2nc(C(=O)N3CC[C@H](O)[C@@H](O)C3)co2)cc1`, the cytotoxicity at 10 µM is -5.42%. For the molecule `O=C(c1ccc(N2CCCC2)nn1)N1CCCc2cc(F)c(F)cc21`, the cytotoxicity at 10 µM is -16.3%.

Consider `Cc1cc(C)n(Cc2cccc(C(=O)NCCN3CCOCC3)c2)n1`, for which the cytotoxicity at 10 µM was -12.8%. The same measure for `CN1CC(=O)N(C2CCNC2)Cc2c(NC3CCCC3)ncnc21` (stereo not given): 9.46%.

Regarding `COc1cc(C)nc(N2CCN(C(=O)c3ccccc3C)CC2)n1`, the cytotoxicity at 10 µM was -2.18%. For the molecule `Cc1noc(-c2ccc(N(C)Cc3nccs3)nc2)n1`, the cytotoxicity at 10 µM came out at 9%. The same measure for `CN(Cc1ccc2nsnc2c1)C(=O)CCc1cc2n(n1)CCCNC2`: -4.62%; for `CCC(=O)N1CC[C@@H](c2ccc3ccccc3c2)[C@H](O)C1`: -11.4%. The same measure for `Nc1ccnn1C1CCN(Cc2ccccc2)C1` (stereo not given): 6.36%; for `CC(C)c1nnc(NC(=O)NC2CCN(Cc3ccccc3)C2)s1` (stereo not given): -11.2%. The same measure for `CCOC1COC2(CCN(Cc3ccc(F)cc3)CC2)C1` (stereo not given): -0.508%; for `Cc1cccc(CN2CCc3cc(C(=O)O)c(N(C)C)nc3CC2)n1`: 3.68%. Take `CC(C)CNc1nnc(SC(C(=O)NCc2cccnc2)C(C)C)s1` (stereo not given): the cytotoxicity at 10 µM is -5.9%. The same measure for `COCCN1C[C@@H]2CN(c3cc(OC)ncn3)CCC[C@]2(C(=O)O)C1`: 4.26%; for `COCCN1CCCN(C(=O)c2oc(C)nc2C)CC1`: 2.04%; for `CN(C)C(=O)c1nc(-c2ccc(S(C)(=O)=O)cc2)c2ccccn12`: 8.77%.

Take `CC(C)C(=O)NCc1ccccc1NS(=O)(=O)c1ccccc1`: the cytotoxicity at 10 µM stood at 9.05%. For the molecule `Cc1ccccc1-n1cc(CNc2ncnc3c2CCNCC3)cn1`, the cytotoxicity at 10 µM is 1.25%. The same measure for `Cc1nn(C)c2c(NCc3cccnc3)nc(C3CC3)nc12`: -9.84%; for `O=C(NCc1ccccc1)N1C[C@H]2CCN[C@H]2C1`: -5.54%. Take `FC(F)(F)Cn1ccnc1CNCC1CCCN1c1cccnn1` (stereo not given): the cytotoxicity at 10 µM was -26.6%. For `O=C(O)c1nnn(-c2ccc(Cl)c(C(F)(F)F)c2)c1-c1ccncc1`, the cytotoxicity at 10 µM came out at 8.63%.
